Measured values published in ChEMBL document CHEMBL2203116, “Synthesis and evaluation of novel carbon-11 labeled oxopurine analogues for positron emission tomography imaging of translocator protein (18 kDa) in peripheral organs” (J Med Chem, 2011).

Experiments:
Blood = assay: Drug uptake in iv dosed Sprague-Dawley rat cardiac blood pool up to 30 mins by PET scanning; assay type: ADME, organism-based; settings: in vivo, 0.5 h
Method in brief: (§1)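 Comparator radioligand 15–20 MBq/200 μL (0.15–0.18 nmol) injected iv into isoflurane-anesthetized male Sprague-Dawley rats. ROI time–activity curves for lung, heart, kidney, liver and cardiac blood pool. Uptake as decay-corrected SUV normalized to injected activity and body weight. n = 4, mean ± SD.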

Kidney [1] = assay: Drug uptake in iv dosed Sprague-Dawley rat kidney after 10 mins by PET scanning; assay type: ADME, organism-based; settings: in vivo; method in brief: as §1
Lung [2] = assay: Drug uptake in iv dosed Sprague-Dawley rat lung after 1 min by PET scanning; assay type: ADME, organism-based; settings: in vivo; method in brief: as §1
Kidney [3] = assay: Drug uptake in iv dosed Sprague-Dawley rat kidney upto 30 mins by PET scanning; assay type: ADME, organism-based; settings: in vivo, 0.5 h; method in brief: as §1
Heart [4] = assay: Drug uptake in iv dosed Sprague-Dawley rat heart after 10 mins by PET scanning; assay type: ADME, organism-based; settings: in vivo; method in brief: as §1
Liver = assay: Drug uptake in iv dosed Sprague-Dawley rat liver upto 30 mins by PET scanning; assay type: ADME, organism-based; settings: in vivo, 0.5 h; method in brief: as §1
Lung [5] = assay: Drug uptake in iv dosed Sprague-Dawley rat lung after 27.5 mins by PET scanning; assay type: ADME, organism-based; settings: in vivo; method in brief: as §1
Heart [6] = assay: Drug uptake in iv dosed Sprague-Dawley rat heart upto 30 mins by PET scanning; assay type: ADME, organism-based; settings: in vivo, 0.5 h; method in brief: as §1
[7] = Lipophilicity, log D of the compound in octanol-phosphate buffer at pH 7.4 by shake flask method; assay type: physicochemical
Method in brief: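 Radioligand (~200000 cpm) shaken with n-octanol (3.0 g) and 0.1 M sodium phosphate buffer pH 7.4 (3.0 g). Vortexed 3 min at room temperature, centrifuged 3500 rpm for 5 min. Phases weighed and counted; organic layer repartitioned until consistent. LogD = log of the cpm/g octanol to cpm/g buffer ratio. Triplicate.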

Translocator protein = Translocator protein (Rattus norvegicus, UniProt P16257); assay: Displacement of [11C]-PK-11195 from TPSO in Sprague-Dawley rat brain homogenate after 30 mins by gamma counting; assay type: tissue-based
Sequence of Translocator protein (P16257 whole entry, looked up): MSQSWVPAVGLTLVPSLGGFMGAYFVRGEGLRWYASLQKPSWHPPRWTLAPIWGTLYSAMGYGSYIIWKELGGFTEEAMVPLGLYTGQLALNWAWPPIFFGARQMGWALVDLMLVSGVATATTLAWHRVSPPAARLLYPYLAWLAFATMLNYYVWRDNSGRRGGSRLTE

Row | Structure (SMILES) | Drug uptake (Blood) | Drug uptake (Kidney [3]) | Drug uptake (Liver) | Drug uptake (Heart [6]) | logD [7] | Ki (Translocator protein) | also measured
1 | CCN(Cc1ccncc1)C(=O)Cn1c(=O)n(C)c2cnc(-c3ccccc3)nc21 |  |  |  |  | 2.03 | 5.1 nM | 
2 | CCN(Cc1ccccc1)C(=O)Cn1c(=O)n([11CH3])c2cnc(-c3ccccc3)nc21 | Active | Active | Active | Active |  |  | SUV (Kidney [1]): 2.8; SUV (Lung [2]): 7.6; SUV (Heart [4]): 4.2; SUV (Lung [5]): 2.3
3 | CCN(Cc1ccccc1)C(=O)Cn1c(=O)n(C)c2cnc(-c3ccccc3)nc21 |  |  |  |  | 3.48 | 0.6 nM | 

Continued, in another order:

Row | Drug uptake (Blood) | Drug uptake (Kidney [3]) | Drug uptake (Liver) | Drug uptake (Heart [6]) | logD [7] | Ki (Translocator protein) | Structure (SMILES) | also measured
4 | Active | Active | Active | Active |  |  | CC[C@@H](C)N([11CH3])C(=O)c1cc2ccccc2c(-c2ccccc2Cl)n1 | Drug uptake (Kidney [1]): Active; Drug uptake (Lung [2]): Active; Drug uptake (Heart [4]): Active; Drug uptake (Lung [5]): Active
5 |  |  |  |  | 3.74 |  | CC[C@@H](C)N(C)C(=O)c1cc2ccccc2c(-c2ccccc2Cl)n1 [(R)PK-11195] | 
